Key:
Type in all cases: binding
CSP3 = CSP3 (Caulobacter vibrioides, UniProt A0A0H3CCM2, K168R)
CSP10 = CSP10 (Caulobacter vibrioides, UniProt A0A0H3CCM2, K168R/R155A)
CSP14 = CSP14 (Caulobacter vibrioides, UniProt A0A0H3CCM2, K168R/N159A)
CSP18 = CSP18 (Caulobacter vibrioides, UniProt A0A0H3CCM2, K168R/Y163A)
CSP31 = CSP31 (Caulobacter vibrioides, UniProt A0A0H3CCM2, DEL160/K168R)
CSP21 = CSP21 (Caulobacter vibrioides, UniProt A0A0H3CCM2, K168R/P166A)
CSP19 = CSP19 (Caulobacter vibrioides, UniProt A0A0H3CCM2, K164A/K168R)
CSP4 = CSP4 (Caulobacter vibrioides, UniProt A0A0H3CCM2, K168R)
CSP20 = CSP20 (Caulobacter vibrioides, UniProt A0A0H3CCM2, G165A/K168R)
CSP1 = CSP1 (Caulobacter vibrioides, UniProt A0A0H3CCM2)
Outline: (§1)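 Peptide or protein, c-di-GMP and buffer were degassed for 15 min; runs at 15 °C. Format 1: cell held about 10 µM peptide/protein and syringe about 200 µM c-di-GMP, 30 injections at 250-s spacing. Format 2 (reverse): cell held about 20 µM c-di-GMP and syringe about 100 µM peptide/protein, 18 injections at 120-s spacing. Concentrations were set by absorbance at 1-cm path.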

H6-MBP-CSP2 = H6-MBP-CSP2 (Caulobacter vibrioides, UniProt A0A0H3CCM2, K168R)
CSP17 = CSP17 (Caulobacter vibrioides, UniProt A0A0H3CCM2, D162A/K168R)
CSP22 = CSP22 (Caulobacter vibrioides, UniProt A0A0H3CCM2, K168R/R167A)
CSP11 = CSP11 (Caulobacter vibrioides, UniProt A0A0H3CCM2, K168R/R156A)
CSP26 = CSP26 (Caulobacter vibrioides, UniProt A0A0H3CCM2, A171L/K168R)
CSP25 = CSP25 (Caulobacter vibrioides, UniProt A0A0H3CCM2, K168R/K170A)
CSP28 = CSP28 (Caulobacter vibrioides, UniProt A0A0H3CCM2, DEL157/K168R)
CSP12 = CSP12 (Caulobacter vibrioides, UniProt A0A0H3CCM2, K168R/R157A)
CSP29 = CSP29 (Caulobacter vibrioides, UniProt A0A0H3CCM2, DEL158/K168R)
CSP7 = CSP7 (Caulobacter vibrioides, UniProt A0A0H3CCM2, K168R)
CSP6 = CSP6 (Caulobacter vibrioides, UniProt A0A0H3CCM2, K168R)
CSP2 = CSP2 (Caulobacter vibrioides, UniProt A0A0H3CCM2, K168R)
CSP23 = CSP23 (Caulobacter vibrioides, UniProt A0A0H3CCM2, K168A)
CSP32 = CSP32 (Caulobacter vibrioides, UniProt A0A0H3CCM2, DEL161/K168R)
CSP30 = CSP30 (Caulobacter vibrioides, UniProt A0A0H3CCM2, DEL159/K168R)
CSP16 = CSP16 (Caulobacter vibrioides, UniProt A0A0H3CCM2, A161L/K168R)
CSP27 = CSP27 (Caulobacter vibrioides, UniProt A0A0H3CCM2, D172A/K168R)
CSP15 = CSP15 (Caulobacter vibrioides, UniProt A0A0H3CCM2, K168R/S160A)
CSP13 = CSP13 (Caulobacter vibrioides, UniProt A0A0H3CCM2, F158A/K168R)
CSP9 = CSP9 (Caulobacter vibrioides, UniProt A0A0H3CCM2, D154A/K168R)
3′3′-cGAMP = experiment: Microscale thermophoresis; conditions: N-terminally FITC-labeled CSP4
Outline: (§2)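 Binding of nucleotides to an N-terminally FITC-labelled, C-terminally amidated synthetic peptide (≥70% purity, dissolved in ultrapure water, concentration by spectrophotometry). Measured by microscale thermophoresis in standard-treated capillaries with blue-channel fluorescence, 30 s infrared heating at 50% of maximum laser power, then 5 s cooling. Buffer: 50 mM Tris·HCl pH 8.0, 100 mM NaCl, 0.1% polysorbate 20.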

GMP = experiment: Microscale thermophoresis; conditions: N-terminally FITC-labeled CSP4
Outline: as §2

GTP = experiment: Microscale thermophoresis; conditions: N-terminally FITC-labeled CSP4
Outline: as §2

2′3′-cGAMP = experiment: Microscale thermophoresis; conditions: N-terminally FITC-labeled CSP4
Outline: as §2

c-di-GMP [1] = experiment: Microscale thermophoresis; conditions: N-terminally FITC-labeled CSP4
Outline: as §2

pGpG = experiment: Microscale thermophoresis; conditions: N-terminally FITC-labeled CSP4
Outline: as §2

3′3′-c-di-AMP = experiment: Microscale thermophoresis; conditions: N-terminally FITC-labeled CSP4
Outline: as §2

c-di-GMP [2] = experiment: Isothermal titration calorimetry; conditions: ITC, 50 mM Tris·HCl pH 8.0, 100 mM NaCl, 15 °C; one-site model
Outline: as §1

Sequence of CSP1 (A0A0H3CCM2 140-174): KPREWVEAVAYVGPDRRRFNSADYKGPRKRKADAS
Sequence of H6-MBP-CSP2 (A0A0H3CCM2 140-174 K168R): as the sequence (A0A0H3CCM2 140-174) above, with K29R counted along it
Sequence of CSP2 (A0A0H3CCM2 140-174 K168R): as the sequence (A0A0H3CCM2 140-174) above, with K29R counted along it
Sequence of CSP3 (A0A0H3CCM2 144-172 K168R): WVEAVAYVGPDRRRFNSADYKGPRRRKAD

Molecule: Nc1nc2c(ncn2[C@@H]2O[C@@H]3CO[P@](=O)(O)O[C@H]4[C@@H](O)[C@H](n5cnc6c(=O)[nH]c(N)nc65)O[C@@H]4CO[P@](=O)(O)O[C@H]3[C@H]2O)c(=O)[nH]1 [c-di-GMP, cyclic diguanylate (3'3'-c-di-GMP)]
- Kd (CSP3): 0.154 µM
- Kd (CSP10): 1.47 µM
- Kd (CSP14): 0.221 µM
- Kd (CSP18): 4.37 µM
- Kd (CSP31): 0.439 µM
- Kd (CSP21): 0.346 µM
- Kd (CSP19): 0.261 µM
- Kd (CSP4): 0.177 µM
- Kd (CSP20): 7.66 µM
- Kd (CSP1): 0.108 µM
- Kd (H6-MBP-CSP2): 0.125 µM
- Kd (CSP17): 0.145 µM
- Kd (CSP22): 1.83 µM
- Kd (CSP11): 1.51 µM
- Kd (CSP26): 0.251 µM
- Kd (CSP25): 0.273 µM
- Kd (CSP28): 1.04 µM
- Kd (CSP12): 0.782 µM
- Kd (CSP29): 1.27 µM
- Kd (CSP7): 1.71 µM
- Kd (CSP6): 1.41 µM
- Kd (CSP2): 0.019 µM
- Kd (CSP23): 4.8 µM
- Kd (CSP32): 0.338 µM
- Kd (CSP30): 1.25 µM
- Kd (CSP16): 0.102 µM
- Kd (CSP27): 1.72 µM
- Kd (CSP15): 0.209 µM
- Kd (CSP13): 0.14 µM
- Kd (CSP9): 1.75 µM

Molecule: Ac-DRRRFNSADYKGPRRRKAD-NH2 [CSP4]
- binding of 3′3′-cGAMP (MST) (3′3′-cGAMP): none of the related nucleotides or CDNs was able to bind
- binding of GMP (MST) (GMP): none of the related nucleotides or CDNs was able to bind
- binding of GTP (MST) (GTP): none of the related nucleotides or CDNs was able to bind
- binding of 2′3′-cGAMP (MST) (2′3′-cGAMP): none of the related nucleotides or CDNs was able to bind
- binding of c-di-GMP (MST) (c-di-GMP [1]): only c-di-GMP binding to CSP4 was observed
- binding of pGpG (MST) (pGpG): none of the related nucleotides or CDNs was able to bind
- binding of 3′3′-c-di-AMP (MST) (3′3′-c-di-AMP): none of the related nucleotides or CDNs was able to bind

Molecule: DRRRFNSADYKGPRRR [CSP8]
- Kd to c-di-GMP (c-di-GMP [2]): No binding

Molecule: RRRFNSADYKGPRRR [CSP5]
- Kd to c-di-GMP (c-di-GMP [2]): No binding

Source: publication PMC7382256 (Proceedings of the National Academy of Sciences of the …, 2020)
